Data reported in ChEMBL document CHEMBL1126855, “Synthesis and structure-activity relationships of a series of penicillin-derived HIV proteinase inhibitors containing a stereochemically unique peptide isostere” (J Med Chem, 1993).

What was measured:
MT4 = experiment: Inhibition of cytopathic effect of HIV-1 in MT-4 cells; type: functional, cell-based; conditions: Homo sapiens
[1] = molecular target: Human immunodeficiency virus type 1 protease (Human immunodeficiency virus 1, UniProt Q72874); experiment: Inhibitory activity against HIV-1 protease.
Method in brief: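 IC50 against HIV-1 proteinase, from duplicate determinations at each inhibitor concentration, with mean values used for analysis. Results were standardized against a control run in every assay.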

SMILES	EC50 (MT4) [nM]	IC50 [1] [nM]
CC1(C)S[C@H]([C@H](NC(=O)Cc2ccccc2)C(=O)NCc2ccccc2)N[C@H]1C(=O)N[C@H](Cc1ccccc1)[C@H](O)CC(N)=O	> 100000	82
C[C@H](Cc1ccccc1)NC(=O)[C@@H]1N[C@@H]([C@H](NC(=O)Cc2ccccc2)C(=O)NCc2ccccc2)SC1(C)C		> 180000
CC(C)[C@H](CO)NC(=O)[C@@H]1N[C@@H]([C@H](NC(=O)Cc2ccccc2)C(=O)NCc2ccccc2)SC1(C)C		> 4700
CC1(C)S[C@H]([C@H](NC(=O)Cc2ccccc2)C(=O)NCc2ccccc2)N[C@H]1C(=O)N[C@H](Cc1ccccc1)[C@H](O)CC(=O)NCc1ccccc1	4700	4.6
CC(C)CNC(=O)C[C@@H](O)[C@@H](Cc1ccccc1)NC(=O)[C@@H]1N[C@@H]([C@H](NC(=O)Cc2ccccc2)C(=O)NCc2ccccc2)SC1(C)C	> 150000	69
CC1(C)S[C@H]([C@H](NC(=O)Cc2ccccc2)C(=O)NCc2ccccc2)N[C@H]1C(=O)N[C@H](Cc1ccccc1)[C@H](O)CC(=O)N[C@@H](CO)c1ccccc1	> 100000	190
C[C@H](CO)NC(=O)[C@@H]1N[C@@H]([C@H](NC(=O)Cc2ccccc2)C(=O)NCc2ccccc2)SC1(C)C		> 20000
CC(C)C[C@H](CO)NC(=O)[C@@H]1N[C@@H]([C@H](NC(=O)Cc2ccccc2)C(=O)NCc2ccccc2)SC1(C)C		> 4600
CC1(C)S[C@H]([C@H](NC(=O)Cc2ccccc2)C(=O)NCc2ccccc2)N[C@H]1C(=O)NCCO		180000
CCCCC(CO)NC(=O)[C@@H]1N[C@@H]([C@H](NC(=O)Cc2ccccc2)C(=O)NCc2ccccc2)SC1(C)C (some centres not stated) [listing 1 of 2 here]		> 4600
CCC(C)C(CO)NC(=O)[C@@H]1N[C@@H]([C@H](NC(=O)Cc2ccccc2)C(=O)NCc2ccccc2)SC1(C)C (some centres not stated)		> 540
CC1(C)S[C@H]([C@H](NC(=O)Cc2ccccc2)C(=O)NCc2ccccc2)N[C@H]1C(=O)N[C@H](Cc1ccccc1)[C@H](O)CC(=O)N[C@H](CO)c1ccccc1	10600	170
CC1(C)S[C@H]([C@H](NC(=O)Cc2ccccc2)C(=O)NCc2ccccc2)N[C@H]1C(=O)N[C@H](Cc1ccccc1)[C@@H](O)CC(=O)NCc1ccccc1		2900
CC1(C)S[C@H]([C@H](NC(=O)Cc2ccccc2)C(=O)NCc2ccccc2)N[C@H]1C(=O)N[C@H](Cc1ccccc1)C(O)CNC(=O)Cc1ccccc1 (some centres not stated)	> 100000	53
CC(C)CNC(=O)C[C@H](O)[C@@H](Cc1ccccc1)NC(=O)[C@@H]1N[C@@H]([C@H](NC(=O)Cc2ccccc2)C(=O)NCc2ccccc2)SC1(C)C		2800
CC1(C)S[C@H]([C@H](NC(=O)Cc2ccccc2)C(=O)NCc2ccccc2)N[C@H]1C(=O)NCC(O)CNC(=O)[C@@H]1N[C@@H]([C@H](NC(=O)Cc2ccccc2)C(=O)NCc2ccccc2)SC1(C)C	2600	5

SMILES	EC50 (MT4) [nM]	IC50 [1] [nM]
CC1(C)S[C@H]([C@H](NC(=O)Cc2ccccc2)C(=O)NCc2ccccc2)N[C@H]1C(=O)N[C@H](Cc1ccccc1)[C@H](O)CC(=O)N[C@H](CO)Cc1ccccc1	> 100000	220
CC1(C)S[C@H]([C@H](NC(=O)Cc2ccccc2)C(=O)NCc2ccccc2)N[C@H]1C(=O)N[C@H](Cc1ccccc1)[C@H](O)CC(=O)N[C@@H](CO)Cc1ccccc1	> 100000	170
CC1(C)S[C@H]([C@H](NC(=O)Cc2ccccc2)C(=O)NCc2ccccc2)N[C@H]1C(=O)N[C@@H](CO)Cc1ccccc1		150
CC1(C)S[C@H]([C@H](NC(=O)Cc2ccccc2)C(=O)NCc2ccccc2)N[C@H]1C(=O)N[C@H](CO)Cc1ccccc1		> 170000
CC1(C)S[C@H]([C@H](NC(=O)Cc2ccccc2)C(=O)NCc2ccccc2)N[C@H]1C(=O)NCCCNC(=O)[C@@H]1N[C@@H]([C@H](NC(=O)Cc2ccccc2)C(=O)NCc2ccccc2)SC1(C)C		540
CC1(C)S[C@H]([C@H](NC(=O)Cc2ccccc2)C(=O)NCc2ccccc2)N[C@H]1C(=O)N[C@H](CO)CCc1ccccc1		26000
CCCCC(CO)NC(=O)[C@@H]1N[C@@H]([C@H](NC(=O)Cc2ccccc2)C(=O)NCc2ccccc2)SC1(C)C (some centres not stated) [listing 2 of 2 here]		250
CC1(C)S[C@H]([C@H](NC(=O)Cc2ccccc2)C(=O)NCc2ccccc2)N[C@H]1C(=O)N[C@H](Cc1ccccc1)[C@@H](O)CC(N)=O		1900
C[C@@H](Cc1ccccc1)NC(=O)[C@@H]1N[C@@H]([C@H](NC(=O)Cc2ccccc2)C(=O)NCc2ccccc2)SC1(C)C		> 180000
CC1(C)S[C@H]([C@H](NC(=O)Cc2ccccc2)C(=O)NCc2ccccc2)N[C@H]1C(=O)N[C@H](Cc1ccccc1)[C@H](O)CC(=O)NCCCO	5700	54
CC1(C)S[C@H]([C@H](NC(=O)Cc2ccccc2)C(=O)NCc2ccccc2)N[C@H]1C(=O)N[C@H](Cc1ccccc1)[C@H](O)CC(=O)NCC(O)CO (some centres not stated)	40000	95
CC1(C)S[C@H]([C@H](NC(=O)Cc2ccccc2)C(=O)NCc2ccccc2)N[C@H]1C(=O)N[C@H](Cc1ccccc1)[C@H](O)CC(=O)NCCO		1100
CC1(C)S[C@H]([C@H](NC(=O)Cc2ccccc2)C(=O)NCc2ccccc2)N[C@H]1C(=O)N[C@@H](CO)CCc1ccccc1		25000
CC1(C)S[C@H]([C@H](NC(=O)Cc2ccccc2)C(=O)NCc2ccccc2)N[C@H]1C(=O)N[C@H](Cc1ccccc1)[C@H](O)CC(=O)NCCc1ncc[nH]1		300
CC1(C)S[C@H]([C@H](NC(=O)Cc2ccccc2)C(=O)NCc2ccccc2)N[C@H]1C(N)=O		> 230000
